Results as given in article PMC6831891 (Molecular Therapy. Nucleic Acids, 2019).

Experiments:
[1] = test system: S. pyogenes strain 591 (M49); assay: G. mellonella infection model; type: in vivo, Galleria mellonella
How it was run: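 Wax moth larvae (150–200 mg) injected into the hemocoel, between the last two pro-leg pairs, with 1–3 × 10^6 CFU/larva. Inoculum was grown overnight in THY, washed twice and resuspended in 0.9% NaCl. Test compound (4 nmol/larva) injected 30 min post-infection; 0.9% NaCl served as mock. Survival recorded daily over 7 days.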

[2] = test system: S. pyogenes M49 strain 591; assay: Bacterial kill assay; type: cell-based, Streptococcus pyogenes; details: for Reduction of CFU per milliliter: concentration range 1 to 10 μM, n = 3; for Reduction of CFU per milliliter / Clearance six hours following treatment / Reduction of bacterial counts by scPNA / Reduction of bacterial counts by scPNAs in kill assay: 6 h; for Clearance six hours following treatment: 5 μM or 10 μM; for log CFU reduction: six hours following treatment; for Reduction of bacterial counts by scPNA: 10 μM scPNA, n = 5; for Reduction of bacterial counts by scPNAs in kill assay: up to 5 μM scPNA
How it was run: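 S. pyogenes overnight cultures diluted in PBS/BHI (7/2) to about 2 × 10^5 CFU/mL. Test compound added to 1–10 μM final, with water as mock. Incubated 6 h at 37°C while rotating at 7 rpm. Dilutions plated on THY agar, and CFU counted after overnight growth at 37°C under 5% CO2/20% O2. Initial screen used two biological replicates; later experiments used at least three.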

[3] = test system: S. pyogenes M1 strain AP1; assay: Bacterial kill assay, strain AP1; type: cell-based, Streptococcus pyogenes; details: 6 h (data not shown; Figure 3B cited)
How it was run: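 Overnight THY cultures (37°C, 5% CO2/20% O2) diluted in PBS/BHI (7/2) to about 2 × 10^5 CFU/mL. About 10^5 CFU were exposed to CPP-PNA conjugates at 1–10 μM final, with 5 μM used in the isolate comparison; water was the mock. Incubation 6 h at 37°C, rotating at 7 rpm. Viable counts came from plating dilutions on THY agar, compared with the untreated control.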

gyrA mRNA = type: cell-based, Streptococcus pyogenes; details: 2 μM CPP-PNA, 6 h, 10^7 CFU/mL in THY; normalised to 5S RNA gene, 2^-ΔΔct; n = 3

`C[C@H]1COc2c(N3CCN(C)CC3)c(F)cc3c(=O)c(C(=O)O)cn1c23` [levofloxacin, reference compound] was tested, and the “Survival of infected larvae” value ([1]; 1 μg levofloxacin alone, untreated infected larvae 20%, n = 30 larvae per group) was 46%.

With “Dansyl-G-C-ELALE LALEALEAALELA [ELA-anti-gyrA PNA]” the “Reduction of CFU per milliliter” value [2] was “no reduction”.

With KKKKKKKK [K8-anti-gyrA PNA] the “Clearance six hours following treatment” value [2] was “no clearance was achieved”, the “log CFU reduction” value ([2]; 5 μM) was “three” and the “log CFU reduction” value ([2]; 10 μM) was “four”. The “Antimicrobial effect in AP1” value [3] was “did not show any antimicrobial effect” and the “gyrA mRNA level relative to mock-treated bacteria” value (gyrA mRNA) was 60%.

With KKKKKKKK [K8-anti-gyrA scPNA] the “Reduction of bacterial counts by scPNA” value [2] was “significant reduction” and the “Reduction of bacterial counts by scPNAs in kill assay” value [2] was “did not lead to the reduction of bacterial counts”.

In the case of “LLIILRRRIRKQAHAHSK [mVE-cadherin-anti-gyrA PNA]”, the “Reduction of CFU per milliliter” value [2] was “no reduction”.

RQIKIWFQNRRMKWKK [Ant-anti-gyrA PNA] was tested, and the “Reduction of CFU per milliliter” value [2] was “no reduction”.

With RXRRXRRXRRXRXB [(RXR)4XB-anti-gyrA PNA] the “Clearance six hours following treatment” value [2] was “no clearance was achieved”, the “log CFU reduction” value ([2]; 5 μM) was “three” and the “log CFU reduction” value ([2]; 10 μM) was “four”. For the same molecule, the “gyrA mRNA level relative to mock-treated bacteria” value (gyrA mRNA) was 56% and the “Effect on larvae survival relative to the other active conjugates” value ([1]; 4 nmol/larva, 7 days) was “lower compared with the other conjugates”.

In the case of “RXRRXRRXRRXRXB [(RXR)4XB-anti-gyrA scPNA]”, the “Reduction of bacterial counts by scPNA” value [2] was “significant reduction” and the “Reduction of bacterial counts by scPNAs in kill assay” value [2] was “did not lead to the reduction of bacterial counts”.
